Assay outcomes (PubChem BioAssay)
GSTO1 counter: inhibitors of recombinant GSTO1, primary screen, counter-screen for RBBP9 inhibitor project, biochemical, fluorescence polarization. activity-based probe fluorescence polarization. inhibition, % at 5.96 µM. 300,000 tested, 1.1% active;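 active = inhibition above the campaign mean inhibition plus 3 SD, cut at about 35% in these data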;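 note: 0% = GSTO1-1 with DMSO and 100% = wells lacking GSTO1-1 enzyme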
SUMO HTRF inh: inhibitors of in vitro SUMOylation cascade, primary screen, biochemical, HTRF, uHTS; SUMO-conjugating enzyme UBC9 (Homo sapiens), P63279; HTRF SUMOylation assay, SAE1/SAE2 + UBC9; inhibition, % at 35 µM; 290,000 tested, 0.36% active; AID 2006, 2009; in the data active = inhibition above about 50%, passing the limit was not always enough; inconclusive = no clear call, values can overlap the other calls
Target sequence (P63279 whole entry, looked up): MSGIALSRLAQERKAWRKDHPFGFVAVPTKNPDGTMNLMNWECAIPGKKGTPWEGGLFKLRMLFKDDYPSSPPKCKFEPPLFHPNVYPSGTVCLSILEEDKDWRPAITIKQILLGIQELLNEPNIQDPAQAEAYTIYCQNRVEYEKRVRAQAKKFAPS
PAD4 inh: human PAD4 inhibitors, primary screen, biochemical, fluorescence polarization, 1536-well format; Protein-arginine deiminase type-4 (Homo sapiens), Q9UM07; recombinant PAD4, RCA probe fluorescence polarization; inhibition, % at 6.36 µM; 330,000 tested, 0.41% active;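 active = percent inhibition above a cutoff equal to the mean of all tested compounds plus 3 SD, cut at about 15% in these data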;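 note: 0% = PAD4 with RCA probe and DMSO and 100% = probe without PAD4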
Target sequence (Q9UM07 whole entry, looked up): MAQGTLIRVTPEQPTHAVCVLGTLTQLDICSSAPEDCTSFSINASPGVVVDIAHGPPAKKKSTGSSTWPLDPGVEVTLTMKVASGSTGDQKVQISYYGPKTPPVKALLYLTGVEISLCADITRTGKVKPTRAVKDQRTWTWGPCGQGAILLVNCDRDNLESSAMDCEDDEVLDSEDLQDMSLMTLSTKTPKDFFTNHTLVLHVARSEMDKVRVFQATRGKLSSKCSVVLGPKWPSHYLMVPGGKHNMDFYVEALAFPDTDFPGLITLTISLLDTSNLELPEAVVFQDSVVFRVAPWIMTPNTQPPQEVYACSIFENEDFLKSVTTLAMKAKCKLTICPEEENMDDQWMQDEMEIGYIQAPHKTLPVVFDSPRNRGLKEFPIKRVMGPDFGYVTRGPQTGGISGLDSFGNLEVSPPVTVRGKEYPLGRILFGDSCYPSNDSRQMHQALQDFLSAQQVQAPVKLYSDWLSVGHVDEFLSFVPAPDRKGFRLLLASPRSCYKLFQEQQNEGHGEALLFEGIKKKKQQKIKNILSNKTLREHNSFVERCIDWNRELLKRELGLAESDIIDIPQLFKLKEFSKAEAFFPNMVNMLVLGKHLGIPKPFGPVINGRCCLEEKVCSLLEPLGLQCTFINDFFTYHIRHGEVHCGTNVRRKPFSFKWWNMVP
GASC-1 inh: inhibitors of GASC-1 histone demethylase, primary screen, biochemical, fluorescence, DELFIA europium. GST-JMJD2C(1-420) H3K9me3 demethylation. inhibition, % at 2.35 µM. 330,000 tested, 0.069% active. AID 2099, 2009;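 active = more than half of a compound's replicate wells show inhibition beyond 50%, single wells judged on their own value; inconclusive = some, but no more than half, of replicates pass 50% inhibition; inactive = no replicate passes 50% inhibition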;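 note: signal counts dimethyl H3K9 product captured on neutravidin plate; 0% = median of DMSO wells and 100% = 0.3 times that DMSO median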
TDP2 absorb: human TDP2 enzyme inhibitors, primary screen, biochemical, epi absorbance, recombinant enzyme; 370,000 tested, 0.34% active; AID 720702, 2013; Tyrosyl-DNA phosphodiesterase 2 (Homo sapiens), O95551; T5PNP hydrolysis, p-nitrophenol absorbance 415 nm; inhibition, % at 12.8 µM;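 active = inhibition above the mean of all tested compounds plus 3 SD, set per campaign, cut at about 25% in these data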;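 note: 0% = DMSO with enzyme and 100% = buffer with substrate but no TDP2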
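Material: recombinant human TDP2; quantity: TDP2 enzyme at 120 nM final; medium: Tris-HCl pH 7.5 with MgCl2; compound: single concentration, 12.8 µM nominal, with 1% DMSO; incubation: 2 h enzyme incubation at 37 °C; signal: epi absorbance; measure: percent inhibition; benchmarks: high control without enzyme, low control DMSO plus TDP2; repeats: singlicate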
Apaf1 inhib: inhibitors of human Apaf-1 apoptosome, primary screen, biochemical, DEVD-Rh110 fluorescence, uHTS | reconstituted apoptosome caspase-3 activity | inhibition, % at 20 µM | 330,000 tested, 0.71% active | AID 489030, 2010; active = inhibition of at least 40% at 20 µM;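 note: plate controls were DMSO wells for no effect and DEVD-CHO caspase inhibitor wells for full effect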
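Medium: Hepes buffer, pH 7.5 / System: biochemical Apaf-1 apoptosome reconstitution / Measured by: Rh110 fluorescence, excitation 480 nm, emission 540 nm / Times: compound with Apaf-1, dATP, procaspase-3 30 min, then 50 min reaction, room temperature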
GSTO1 confirm: GSTO1 inhibitor hit confirmation, counter-screen for RBBP9 inhibitor project, biochemical, fluorescence polarization, triplicate; shares compounds with GSTO1 counter; recombinant GSTO1, probe fluorescence polarization; inhibition, % at 5.96 µM; 2,400 tested, 54% active;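 active = inhibition above the primary screen's cutoff, its mean inhibition plus 3 SD, cut at about 35% in these data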;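 note: loss of polarization as inhibitors block binding of rhodamine sulfonate ester activity probe; 0% = GSTO1 with DMSO and 100% = wells lacking GSTO1 enzyme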
Numbers without * were called inactive; ? = inconclusive; nt = not tested or not shown. Hits are enriched below; roughly 1.6% of the tested compounds scored in any of these assays.

SMILES | GSTO1 counter | SUMO HTRF inh | PAD4 inh | GASC-1 inh | TDP2 absorb | Apaf1 inhib | GSTO1 confirm
O=C(Oc1ccc(OC(=O)c2ccco2)c(S(=O)(=O)c2ccc(Br)cc2)c1)c1ccco1 | 48.9* | 25.4 | 3.1 | 5.4 | nt | 7.0 | 4.4
COc1ccccc1C(=O)Nc1nc(-c2cccs2)c(NC(C)=O)s1 | 38.7* | 33.5 | 1.4 | -9.8 | -6.3 | 5.0 | 8.4
COc1ccc(CN(CCN2CCOCC2)C(=O)c2cc(F)ccc2C)cc1OC | nt | nt | nt | nt | 6.7 | nt | nt
Cc1ccc2nc(-c3ccc(NC(=O)CSc4nnc(-c5cccc(Cl)c5)n4Cc4ccco4)cc3)sc2c1 | nt | nt | nt | nt | 2.6 | nt | nt
C=CCN1[C@H](C#N)[C@@H](c2ccccc2)[C@H]1CO | nt | nt | nt | nt | 6.3 | nt | nt
C=CCNC(=O)COc1ccc(Br)cc1Cl | 66.0* | 8.3 | -1.3 | -9.0 | 2.1 | -2.0 | 5.1
COCCCNC(=O)C[C@H]1C[C@@]2(C(=O)OC)C(=C[C@H](COCc3ccccc3)O[C@@H]2C)N(Cc2ccc(Cl)cc2Cl)C1=O | nt | nt | nt | nt | 8.5 | nt | nt
CC(COc1ccc(C#N)c(F)c1)CN1CCC(C(O)(c2ccccc2)c2ccccc2)CC1 (stereo not drawn) | nt | nt | nt | nt | -8.2 | nt | nt
O=C1C(Cl)=C(NCCCO)C(=O)c2ccccc21 | 61.9* | 25.9 | -10.7 | -1.7 | 12.1 | 44.7* | 8.9
Nc1c(C(=O)N/N=C/c2ccc(Cl)cc2)cnn1-c1ccccc1 | -0.3 | 12.9 | -2.2 | -1.7 | 1.3 | 1.3 | nt
Cc1ccc(Sc2ccc([N+](=O)[O-])cc2[N+](=O)[O-])nc1 | 12.9 | 6.4 | 1.2 | 7.4 | -0.1 | 16.7 | nt
Oc1ccc2[nH]cc(CCc3ccccc3)c2c1-c1ccccc1 | nt | nt | nt | nt | -3.2 | nt | nt
COc1ccc(C(=O)N/N=C/c2ccc3cccc(O)c3n2)cc1 | 40.6* | -33.2 | -26.1 | 24.6 | -5.5 | 6.2 | 6.3
CCCC/C=C1/[C@H](c2ccc(Cl)cc2)N(Cc2ccc3c(c2)OCO3)C2=N[C@H](c3ccccc3)CC(=O)N21 | nt | nt | nt | nt | -5.8 | nt | nt
CCNc1ccc(Br)cc(C(=O)/C=C/c2ccc(Cl)cc2Cl)c1=O | 42.6* | 19.2 | -3.4 | 17.7 | -1.3 | 34.0 | 6.8
COc1cccc(NC(=O)NC2(C(F)(F)F)Oc3ccccc3O2)c1 | 41.2* | -11.5 | 3.0 | 16.4 | -2.1 | 7.5 | 3.4
CCC(CO)Nc1cccc2c1S(=O)(=O)N(Cc1cn(Cc3cccc(C(F)(F)F)c3)nn1)Cc1ccccc1O2 (stereo not drawn) | nt | nt | nt | nt | -4.0 | nt | nt
CCOc1ccc(-n2c(SCC(=O)Nc3cccc4ccccc34)nnc2-c2ccncc2)cc1 | nt | nt | nt | nt | 0.8 | nt | nt
Oc1cccc(O)c1O | 61.6* | nt | -3.5 | nt | nt | 2.1 | 6.8
CC(C)(C)OC(=O)[C@H](CCCCN)NC(=O)c1nc[nH]c1C(=O)N[C@@H](CCCCN)C(=O)OC(C)(C)C | nt | nt | 1.5 | 4.1 | -8.0 | 12.8 | nt
CCOC(=O)[C@]12CCCC=C1N(CCCOC)C(=O)[C@@H]2CC(=O)NCc1cccc(C(F)(F)F)c1 | nt | nt | nt | nt | -4.0 | nt | nt
O=S(=O)(Nc1ccc(NS(=O)(=O)c2ccccc2)c2ccccc12)c1ccccc1 | nt | nt | nt | nt | -9.0 | nt | nt
COc1ccc(NC(=O)NCCC2=CCCCC2)cc1 | 64.4* | 0.1 | 0.0 | -1.6 | 3.9 | 0.7 | 10.2
CCOC(=O)C1=C(C)N(c2ccc(C)cc2)C(=O)/C1=C\c1ccc(O)c(OC)c1 | 46.1* | -2.1 | -3.9 | -2.6 | 4.3 | -21.8 | 7.0
CCN(c1ccccc1)S(=O)(=O)c1cc(NC(=O)CSc2n[nH]c(=O)[nH]c2=O)ccc1Cl | 52.4* | -12.7 | 2.1 | 5.3 | -7.0 | -24.5 | 67.4*
SMILES | GSTO1 counter | SUMO HTRF inh | PAD4 inh | GASC-1 inh | TDP2 absorb | Apaf1 inhib | GSTO1 confirm
CCc1nnc(NC(=O)CSc2nc3cccnc3n2Cc2ccccc2)s1 | 36.1* | -4.9 | 0.3 | -3.5 | 0.6 | 4.3 | nt
Cc1ccc(C)c(C(=O)CSc2nnnn2C(C)C)c1 | 2.1 | 5.9 | -4.2 | 7.6 | -5.4 | 3.7 | nt
CCCCn1c(NC(=O)CC)c(C#N)c2nc3ccccc3nc21 | 7.8 | 10.4 | -4.4 | -3.7 | -3.4 | 10.5 | nt
C[C@H]1[C@@H](OC(=O)N2CCN(c3ccccc3)CC2)CC[C@@]23CCCN2C(=O)CCC[C@@H]13 | nt | nt | nt | nt | 1.8 | nt | nt
Cc1csc(=Nc2ccccc2)n1C | 7.5 | 3.0 | 1.8 | -27.8 | 5.8 | -11.6 | nt
Oc1ccc(/C=N/Nc2ccnc3cc(Cl)ccc23)cc1O | 38.0* | -13.6 | -4.3 | -11.5 | -8.1 | 5.3 | 7.5
C=C(C)/C=C1/CN(Cc2ccc3c(c2)OCO3)C(=N)N1C(=O)OCc1ccccc1 | nt | nt | nt | nt | -4.9 | nt | nt
N=c1c(C(=O)NCc2ccc(F)cc2)cc2c(=O)n3ccccc3nc2n1CCCN1CCOCC1 | 2.1 | 29.5 | -3.1 | -1.0 | -4.7 | -0.3 | nt
Cn1c(=O)oc2cc(S(=O)(=O)NC3CCCCCCC3)ccc21 | 42.8* | -1.1 | 5.0 | 1.6 | -6.6 | -1.9 | 39.5*
COc1ccc2c(c1)CCc1sc(NC(=O)c3ccc(C)cc3)nc1-2 | -5.5 | -8.3 | 0.8 | -2.5 | 0.1 | 4.1 | nt
COCc1nc2ccccc2n1CCc1ccccc1 | 39.5* | 16.4 | -3.0 | 16.9 | -3.8 | -6.9 | 5.3
COC(=O)c1cccc2c1NC(=O)C2=O | 50.5* | 13.3 | 2.5 | 6.3 | 19.3 | -1.3 | 1.2
CC1(S(=O)(=O)O)CC(=O)c2ccccc2C1=O (stereo not drawn) | 73.8* | 10.5 | -0.3 | 7.3 | 8.8 | 29.0 | 73.5*
Nc1nonc1-n1nnc(C(=O)N/N=C/c2ccc(Br)cc2)c1CSC1=NCCS1 | -8.8 | 1.3 | 10.1 | 4.0 | -13.3 | 1.7 | nt
Oc1ccc(O)c(Cc2nc3ccccc3[nH]2)c1 | 70.0* | -0.2 | -3.1 | -1.6 | 2.5 | -2.7 | nt
Cc1nn(Cc2ccccc2)c2c1C(c1cccc(Cl)c1)C(C#N)=C(N)O2 (stereo not drawn) | 6.2 | -5.2 | -0.7 | 6.9 | 8.8 | 8.4 | nt
O=C(CSc1n[nH]c(=O)[nH]c1=O)Nc1ccc2c(c1)C(=O)c1ccccc1C2=O | 60.9* | 87.6* | 1.3 | 1.9 | 19.9 | 5.6 | 77.7*
CCOC(=O)[C@@]12CCCC=C1N(CCc1ccc(Cl)cc1)C(=O)[C@H]2CC(=O)N1CCCC1 | nt | nt | nt | nt | 0.8 | nt | nt
Cc1ccc(C(=O)CSc2nnnn2C(C)C)c(C)c1 | 39.4* | 8.0 | -1.6 | -2.7 | 4.0 | 10.5 | 37.5*
CC(=O)NC(Cc1ccc2c(c1)OCO2)C(=O)N1CCCN(C(C)=O)CC1 (stereo not drawn) | nt | nt | nt | nt | 3.2 | nt | nt
